Measured values from different studies.
Compare with care: the assays were run in different laboratories. In brackets after ≈: the same amount, converted by molar mass.
Organism: Pichia kudriavzevii

The MFC of `C[C@@H]1[C@H](O)[C@@H](C)/C=C/C=C/C=C/C=C/C=C/C=C/C=C/[C@H](O[C@@H]2O[C@H](C)[C@@H](O)[C@H](N)[C@@H]2O)C[C@@H]2O[C@](O)(C[C@@H](O)C[C@@H](O)[C@H](O)CC[C@@H](O)C[C@@H](O)CC(=O)O[C@H]1C)C[C@H](O)[C@H]2C(=O)O` is reported as 1.25 µg/mL (≈ 1.35 µM) (microbial killing; ATCC6258).
With `C[C@@H]1[C@H](O)[C@@H](C)/C=C/C=C/C=C/C=C/C=C/C=C/C=C/[C@H](O[C@@H]2O[C@H](C)[C@@H](O)[C@H](N)[C@@H]2O)C[C@@H]2O[C@](O)(C[C@@H](O)C[C@@H](O)[C@H](O)CC[C@@H](O)C[C@@H](O)CC(=O)O[C@H]1C)C[C@H](O)[C@H]2C(=O)O` the IC50 was 0.65 µg/mL (≈ 0.703 µM) (microbial growth; broth dilution; ATCC6258).
For `C[C@@H]1[C@H](O)[C@@H](C)/C=C/C=C/C=C/C=C/C=C/C=C/C=C/[C@H](O[C@@H]2O[C@H](C)[C@@H](O)[C@H](N)[C@@H]2O)C[C@@H]2O[C@](O)(C[C@@H](O)C[C@@H](O)[C@H](O)CC[C@@H](O)C[C@@H](O)CC(=O)O[C@H]1C)C[C@H](O)[C@H]2C(=O)O`, the MIC was 1.25 µg/mL (≈ 1.35 µM) (microbial growth; ATCC6258).
`CCCCCCCCCCCCCN1CCN(CC(O)(Cn2cncn2)c2ccc(F)cc2F)CC1` (centres unmarked) has an MIC of 0.975 µg/mL (≈ 1.93 µM) (microbial growth; broth dilution; ATCC6258; 48 h).
The IC50 of `CCCCCCCCOc1c(OC)cc(NC(C)CCCN)c2nc(C(C)(C)C)ccc12` (centres unmarked) is reported as 5.82 µg/mL (≈ 13.1 µM) (microbial growth; ATCC6258).
For `OC(Cn1cncn1)(Cn1cncn1)c1ccc(F)cc1F`, the MIC90 was 256 µg/mL (≈ 836 µM) (microbial growth; broth dilution; 24 h).
With `CCCCCOc1c(OC)cc(NC(C)CCCNC(=O)C(N)Cc2cc3ccccc3[nH]2)c2nc(C(C)(C)C)ccc12` (centres unmarked) the IC50 was 4.28 µg/mL (≈ 7.28 µM) (microbial growth; ATCC6258).
`CCCCCCCCCCCCN1CCN(CC(O)(Cn2cncn2)c2ccc(F)cc2F)CC1` (centres unmarked) has an MIC of 0.48 µg/mL (≈ 0.976 µM) (microbial growth; broth dilution; ATCC6258; 48 h).
With `CC(C)C1=CC2=CC(=O)[C@H]3C(C)(C)CCC[C@]3(C)C2=C(O)C1=O` the IC50 was 12 µg/mL (≈ 38.2 µM) (microbial growth; ATCC6258).
The MIC of `CCCCCN1CCNCC1` is reported as over 31.3 µg/mL (microbial growth; broth dilution; ATCC6258; 48 h).
`CCCCOc1c(OC)cc(NC(C)CCCN)c2nc(C(C)(C)C)cc(C)c12` (centres unmarked) has an MFC of 10 µg/mL (≈ 24.9 µM) (microbial killing; ATCC6258).
For `C[C@@H]1[C@H](O)[C@@H](C)/C=C/C=C/C=C/C=C/C=C/C=C/C=C/[C@H](O[C@@H]2O[C@H](C)[C@@H](O)[C@H](N)[C@@H]2O)C[C@@H]2O[C@](O)(C[C@@H](O)C[C@@H](O)[C@H](O)CC[C@@H](O)C[C@@H](O)CC(=O)O[C@H]1C)C[C@H](O)[C@H]2C(=O)O`, the MIC90 was 0.125 µg/mL (≈ 0.135 µM) (microbial growth).
With `CCCCCCCCCCCCCCN1CCOCC1` the MIC was over 31.3 µg/mL (microbial growth; broth dilution; ATCC6258; 48 h).
The MIC90 of `C[C@@H](c1ncncc1F)[C@](O)(Cn1cncn1)c1ccc(F)cc1F` is reported as 0.25 µg/mL (≈ 0.716 µM) (microbial growth).
`CCCCCCOc1c(OC)cc(NC(C)CCCN)c2nc(C(C)(C)C)ccc12` (centres unmarked) has an IC50 of 7.16 µg/mL (≈ 17.2 µM) (microbial growth; ATCC6258).
`C[C@@H]1[C@H](O)[C@@H](C)/C=C/C=C/C=C/C=C/C=C/C=C/C=C/[C@H](O[C@@H]2O[C@H](C)[C@@H](O)[C@H](N)[C@@H]2O)C[C@@H]2O[C@](O)(C[C@@H](O)C[C@@H](O)[C@H](O)CC[C@@H](O)C[C@@H](O)CC(=O)O[C@H]1C)C[C@H](O)[C@H]2C(=O)O` gave an MIC of 3.9 µg/mL (≈ 4.22 µM) (microbial growth; broth dilution; ATCC6258; 48 h).
With `CCC(C)n1ncn(-c2ccc(N3CCN(c4ccc(OCC5COC(Cn6cncn6)(c6ccc(Cl)cc6Cl)O5)cc4)CC3)cc2)c1=O` (centres unmarked) the MIC90 was 0.5 µg/mL (≈ 0.709 µM) (microbial growth).
`CN1CCN(CC(O)(Cn2cncn2)c2ccc(F)cc2F)CC1` (centres unmarked) gave an MIC of 15.6 µg/mL (≈ 46.2 µM) (microbial growth; broth dilution; ATCC6258; 48 h).
The IC50 of `CCCCCCCCCCCCCC(O)CC(O)CO` (centres unmarked) is reported as 196 µg/mL (≈ 681 µM) (microbial growth; broth dilution; ATCC6258).
`CCCCCCOc1c(OC)cc(NC(C)CCCN)c2nc(C(C)(C)C)cc(C)c12` (centres unmarked) has an MFC of 5 µg/mL (≈ 11.6 µM) (microbial killing; ATCC6258).
For `C#CCCCCCCCCC=CCC(O)CC(O)CO` (centres unmarked), the IC50 was over 8 µg/mL (microbial growth; broth dilution; ATCC6258).
`CCCCCOc1c(OC)cc(NC(C)CCCNC(=O)C(N)CC(C)C)c2nc(C(C)(C)C)ccc12` (centres unmarked) gave an IC50 of 8.73 µg/mL (≈ 17 µM) (microbial growth; ATCC6258).
`CCCCCCCCN1CCNCC1` has an MIC of over 31.3 µg/mL (microbial growth; broth dilution; ATCC6258; 48 h).
